High-throughput results from PubChem.
Apaf1 activ – activators of human Apaf-1 apoptosome, primary screen, biochemical, DEVD-Rh110 fluorescence, uHTS | Apaf-1 apoptosome caspase-3 activation; hits give low values | activity change, negative = activation, % at 20 µM | 330,000 compounds, 0.31% hits | Apoptotic protease-activating factor 1 (Homo sapiens), O14727;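 active = activity change at or below -40% at 20 µM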
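system = biochemical Apaf-1 apoptosome reconstitution | buffer or medium = 20 mM HEPES pH 7.5 with CHAPS, BSA | also added = dATP and cytochrome c as apoptosome triggers, (Z-DEVD)2-Rh110 substrate | incubation = 30 min compound preincubation and 50 min reaction, both room temperature | measured by = fluorescence, 540 nm emission, 480 nm excitation | read-out basis = Caspase-3 cleavage activity downstream of Apaf-1 activation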
Rh110 act interf – Rh110 fluorescence interference by putative Apaf-1 activators, confirmation, artefact control for Apaf-1 activator project, biochemical, 20 µM. shares compounds with Apaf1 activ. quenched caspase reaction, Ex480/Em540. fluorescence interference (activity change), % at 20 µM, hits read low. 980 tested, under 10 active;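 active = mean activity change at or below -40% when tested at 20 µM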
Apaf-1 act conf – Apaf-1 activators, single-dose retest, confirmation, biochemical, fluorescence, DEVD-Rh110, 20 µM; shares compounds with Apaf1 activ; reconstituted apoptosome caspase-3 activity; hits give low values; activity change, negative = activation, % at 20 µM; 980 compounds, 5% hits; AID 504617, 2011;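 active = mean activity change at or below -40%, meaning activation of 40% or more, at 20 µM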
Fluor interf act – fluorescence interference of Apaf-1 activator hits, dose response, artefact control for Apaf-1 activator project; AID 588592, 2011; EC50, µM; 55 tested, under 10 active; fluorescence interference counterscreen, Apaf-1 activator assay; shares compounds with Apaf1 activ; call rule not given here
Numbers without * were called inactive; nt = not tested or not shown. A selection follows.

SMILES	Apaf1 activ	Rh110 act interf	Apaf-1 act conf	others
Cc1ccc(S(=O)(=O)N2CCN(C(=O)CCOc3cc(C)ccc3C)CC2)cc1	40	nt	nt
O=S(=O)(Nc1cc(Sc2ncn[nH]2)c(O)c2ccccc12)c1ccccc1	94	nt	nt
CC(=O)c1ccc(NC(=O)CC2Nc3cccc4cccc(c34)NC2=O)cc1 (centres undefined)	89	nt	nt
O=C1c2ccccc2-c2nnc(-c3ccc(F)cc3)cc21	78	nt	nt
O=C(CSc1ccc(-c2ccc3c(c2)OCO3)nn1)Nc1nccs1	-45*	9	12
NC(=O)CC1Nc2cccc3cccc(c23)NC1=O (centres undefined)	98	nt	nt
Cc1cc(SCC(=O)N/N=C/c2ccc(O)c(O)c2O)c(C)cc1Br	49	nt	nt
COc1ccccc1/C=N/Nc1cc(N(C)C)nc(N(C)C)n1	84	nt	nt
CCN(CC)CCn1c(SCC(=O)Nc2ccc3c(c2)CCC3)nc2ccccc2c1=O	51	nt	nt
CN1/C(=N\O)c2cccc3cccc1c23	86	nt	nt
COc1ccc(NC(=O)NNc2cc(N3CCOCC3)nc(N3CCOCC3)n2)cc1	52	nt	nt
CC1=NN(c2ccccc2)C(=O)/C1=C\c1ccc(Br)s1	96	nt	nt
O=C(O)C1CCCN(S(=O)(=O)c2ccc(-c3ccc(=O)[nH]n3)s2)C1 (centres undefined)	-350*	-5	10
CC1(C)N([O-])c2cc([N+](=O)[O-])ccc2[N+]1=O	66	nt	nt
Cc1sc2ncn(CC(=O)NCCCC(=O)N3CCN(c4ccccc4)CC3)c(=O)c2c1C	-313*	2	8
COc1ccc(C(=O)NCCc2nnc3ccc(SCC(=O)NCCc4ccc(OC)c(OC)c4)nn23)cc1	-410*	-4	9
Nc1c2c(nc3ccccc13)CCCC2	-4	nt	nt
N=c1n(Cc2ccccc2)c2ccccc2n1CC(O)COc1ccc(Cl)cc1Cl (centres undefined)	52	nt	nt
Cn1c(SCC(=O)NNC(=O)c2ccccc2)nnc1C(F)(F)F	-97*	-2	8
CN(C)CCNC(=O)c1ccc(COc2ccc(Cl)cc2Cl)cc1	46	nt	nt
Cc1ccc(N2C(=O)[C@@H]3[C@H](C2=O)C2c4ccccc4C=CN2[C@@H]3C(=O)c2ccco2)c(C)c1 (some centres undefined)	87	nt	nt
CC1=CC(=Nc2c(C)n(C)n(-c3ccccc3)c2=O)C=CC1=O	43	nt	nt
c1ccc2c(c1)CC/C2=N/Nc1nc2ccccc2[nH]1	57	nt	nt
O=C1Nc2ccccc2N2CCCC12 (centres undefined)	78	nt	nt
CCC[C@@H](CN1CCC[C@H]1CN1C(N)=NC[C@H]1CC(C)C)N1C[C@@H](Cc2ccccc2)N(CCc2ccc(Cl)c(Cl)c2)C1=N	68	nt	nt
SMILES	Apaf1 activ	Rh110 act interf	Apaf-1 act conf	others
CN1CCN(S(=O)(=O)c2cccc(C(=O)Nc3cc(C(F)(F)F)ccc3N3CCCCC3)c2)CC1	40	nt	nt
Cc1ccc(-n2nc3ccc(NC(=O)C(C)C)cc3n2)cc1	-152*	5	7
CN(C)S(=O)(=O)N1CCCN(S(=O)(=O)N(C)C)CC1	-313*	0	14
COC(=O)CCC(=O)OC1(C)C(=O)C=C2C=C(C3CC3)N(CCN3CCOCC3)C=C2C1=O (centres undefined)	46	nt	nt
Cc1c(C)n(CC(O)CN2CCN(C)CC2)c2ccccc12 (centres undefined)	-67*	8	18
Oc1ccc(NCc2ccccc2OCc2ccccc2)cc1	90	nt	nt
CCC(C)[C@H]1CN=C(N)N1CCc1cc(C(F)(F)F)cc(C(F)(F)F)c1 (some centres undefined)	57	nt	nt
COc1cccc(OCC(O)CN2CCN(c3ccccc3)CC2)c1 (centres undefined)	5	nt	nt
Cc1ccccc1NC(=O)NC1CCCCCCC1	-63*	4	6
Cc1oc2c(c1C(=O)c1ccccc1)C(=O)C(=O)c1ccccc1-2	91	nt	nt
C=CCNC(=O)C1(S(=O)(=O)c2ccccc2)CC=CC1	-384*	-2	8
O=C(COc1ccc2c3c(c(=O)oc2c1)CCC3)N1CCN(c2ccc(F)cc2)CC1	42	nt	nt
NC(N)=N/N=C/c1ccc(OCc2ccccc2Cl)cc1	43	nt	nt
COc1ccc(C(=O)Nn2cnc3scc(-c4cccs4)c3c2=O)c(O)c1	-391*	2	21
CCOC(=O)c1nn(-c2ccccc2C)c(=O)c2c(N)scc12	47	nt	nt
CCOc1nc2cnccc2n(CC(=O)Nc2ccccc2F)c1=O	-49*	-1	7
CC1(C)Cc2c(sc(NC(=O)COc3cccc4ccccc34)c2C#N)C(C)(C)N1	46	nt	nt
CNC[C@@H]1Oc2ccc(NC(=O)Nc3cccc4ccccc34)cc2C(=O)N([C@@H](C)CO)C[C@@H]1C	57	nt	nt
Oc1c(Br)cc(/C=N/NC(=S)NCc2ccco2)cc1Br	-329*	0	14
O=C1NCCCC2c3cc(O)c4ccccc4c3OC12N1CCCCC1 (centres undefined)	93	nt	nt
CC(C)C[C@@H]1CN=C(N)N1C[C@@H]1CCCN1C[C@@H](C(C)C)N1C[C@@H](Cc2ccccc2)N(CCCC2CCCC2)C1=N	55	nt	nt
COc1ccccc1NS(=O)(=O)c1cccc(C(=O)N2CCN(C/C=C/c3ccccc3)CC2)c1	46	nt	nt
CC(C)(C)C(=O)NC1=NN(c2c(Cl)cc(Cl)cc2Cl)C(=O)C1	68	nt	nt
O=C(Nc1ccc2nsnc2c1)N1CCCCC1	73	nt	nt
COc1cc(CNc2ccc(N3CCOCC3)cc2)cc(Br)c1OC	-85*	3	2
SMILES	Apaf1 activ	Rh110 act interf	Apaf-1 act conf	others
Cc1nn(CC(=O)N2CCc3ccccc32)c(C)c1S(=O)(=O)NC(C)(C)C	-57*	17	10
CC1=NN(c2ccc(C(F)(F)F)cn2)C(=O)C1	62	nt	nt
CC(C)C(NS(=O)(=O)c1ccc2c(c1)oc(=O)n2C)C(=O)N1CCN(C2CCCCC2)CC1 (centres undefined)	-54*	1	9
FC(F)(F)c1cc(CCN2CCNC[C@@H]2Cc2ccccc2)cc(C(F)(F)F)c1	57	nt	nt
Cc1ccc(-c2nnc(CSc3nnc(COc4cccc5ccccc45)n3-c3ccccc3)o2)cc1	44	nt	nt
Cc1[nH][nH]c(=O)c1C(c1ccc(-c2cccc(Cl)c2)o1)c1c(C)[nH][nH]c1=O	87	nt	nt
CCOc1cc2[nH]c(=O)n(CCCCC(=O)NCc3ccco3)c(=O)c2cc1OCC	-190*	-2	8
COc1ccc(OC)c2c1C(=O)c1ccccc1C2=O	63	nt	nt
COCCNC(=O)CN1C(=O)NC2(CCOc3ccccc32)C1=O (centres undefined)	46	nt	nt
O=C(N/N=C/c1ccc(O)c2ncccc12)c1cccc(Br)c1	-68*	-1	-4
COCCn1c(N)c(C(=O)OCc2ccccc2)c2nc3ccccc3nc21	94	nt	nt
CSCCC(NC(=O)COc1ccccc1)C(=O)N1CCC(C(N)=O)CC1 (centres undefined)	64	nt	nt
CCOC(=O)Nc1ccc(NCc2ccc(F)cc2)nc1N	96	nt	nt
CCOC(=O)c1ccc(NC(=O)c2nn(C)cc2Br)cc1	-148*	4	16
C/C(=C\C(=O)c1ccc(Br)cc1)NCc1ccccc1	-235*	9	21
CCOc1cc(/C=C2\C(=O)N(c3ccc(C(N)=O)cc3)N=C2C)ccc1OC(=O)c1cccs1	93	nt	nt
CCOC(=O)N1CCN(C2=C(NS(=O)(=O)c3ccc(NC(C)=O)cc3)C(=O)c3ccccc3C2=O)CC1	83	nt	nt
